Measurements from ChEMBL document CHEMBL4145654, “Structure-Based Discovery of CF53 as a Potent and Orally Bioavailable Bromodomain and Extra-Terminal (BET) Bromodomain Inhibitor” (J Med Chem, 2018).

What was measured:
[1] = molecular target: Bromodomain-containing protein 9 (Homo sapiens, UniProt Q9H8M2); test: Binding affinity to human BRD9 (R130 to V259 residues) expressed in bacterial expression system by BROMOScan assay
MDA-MB-231 = test: Antitumor activity against human MDA-MB-231 cells xenografted in SCID mouse assessed as tumor growth inhibition at 25 mg/kg administered via oral gavage measured on day 44; type: functional; details: MDA-MB-231, po, 1056 h, read-out: TGI
Outline: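 SCID mice were implanted subcutaneously on the dorsal side with 5 × 10⁶ MDA-MB-231 or RS4;11 cells in 50% Matrigel, one tumor per mouse. At ca. 100 mm3, mice were randomized to treatment or vehicle groups and dosed by oral gavage. Tumor volume = L × W²/2. Body weight change tracked. p values by two-tailed unpaired t-test.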

[2] = molecular target: Histone acetyltransferase KAT2A (Homo sapiens, UniProt Q92830); test: Binding affinity to human GCN5L2 (E726 to K837 residues) expressed in bacterial expression system by BROMOScan assay
[3] = molecular target: SWI/SNF-related matrix-associated actin-dependent regulator of chromatin subfamily A member 2 (Homo sapiens, UniProt P51531); test: Binding affinity to human SMARCA2 (S1377 to Q1486 residues) expressed in bacterial expression system by BROMOScan assay
[4] = molecular target: Bromodomain testis-specific protein (Homo sapiens, UniProt Q58F21); test: Binding affinity to human BRDT bromodomain 2 (K250 to E382 residues) expressed in bacterial expression system by BROMOscan assay
Homo sapiens [5] = species on record: Homo sapiens; test: Selectivity index, ratio of Kd for human EP300 (A1040 to G1161 residues) to Kd for human BRD3 bromodomain 1 (P24 to E144 residues)
[6] = molecular target: Bromodomain adjacent to zinc finger domain protein 2A (Homo sapiens, UniProt Q9UIF9); test: Binding affinity to human BAZ2A (M1792 to L1905 residues) expressed in bacterial expression system by BROMOScan assay
[7] = molecular target: Bromodomain-containing protein 3 (Homo sapiens, UniProt Q15059); test: Binding affinity to human BRD3 bromodomain 2 (G306 to P416 residues) expressed in bacterial expression system by BROMOscan assay
Mus musculus = test: Toxicity in SCID mouse xenografted with human MDA-MB-231 cells assessed as change in body weight at 10 to 50 mg/kg administered via oral gavage measured 2 to 3 times per week during compound dosing and measured weekly post treatment; type: organism-based; details: in vivo
Outline: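 Xenografts raised by subcutaneous dorsal injection of 5 × 10⁶ cells in 50% Matrigel into SCID mice, one tumor per mouse. Mice randomized to treatment or vehicle groups at about 100 mm3 tumor volume. Compounds given by oral gavage at the indicated dose-schedules, with percentage body-weight change tracked alongside tumor volume (L × W²/2).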

Homo sapiens [8] = species on record: Homo sapiens; test: Selectivity index, ratio of Kd for human CECR2 (P423 to D543 residues) to Kd for human BRD4 bromodomain 1 (N44 to E168 residues)
Homo sapiens [9] = species on record: Homo sapiens; test: Selectivity index, ratio of Kd for human CECR2 (P423 to D543 residues) to Kd for human BRDT bromodomain 1 (N21 to E137 residues)
[10] = molecular target: Histone acetyltransferase KAT2B (Homo sapiens, UniProt Q92831); test: Binding affinity to human PCAF (G715 to D831 residues) expressed in bacterial expression system by BROMOScan assay
Homo sapiens [11] = species on record: Homo sapiens; test: Selectivity index, ratio of Kd for human CREBBP (R1081 to G1197 residues) to Kd for human BRDT bromodomain 2 (K250 to E382 residues)
[12] = molecular target: Bromodomain-containing protein 8 (Homo sapiens, UniProt Q9H0E9); test: Inhibition of BRD8 bromodomain 2 (unknown origin) by BROMOScan assay
[13] = molecular target: Transcription initiation factor TFIID subunit 1 (Homo sapiens, UniProt P21675); test: Binding affinity to human TAF1 bromodomain 2 (D1521 to D1656 residues) expressed in bacterial expression system by BROMOScan assay
RS4-11 = test: Antitumor activity against human RS4:11 cells xenografted in SCID mouse assessed as tumor growth inhibition at 50 mg/kg administered via oral gavage measured on day 35; type: functional; details: RS4-11, po, 840 h, read-out: TGI
Outline: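 Each SCID mouse received a single dorsal subcutaneous tumor of 5 × 10⁶ RS4;11 or MDA-MB-231 cells in 50% Matrigel. At about 100 mm3, mice were randomised to treatment or vehicle control groups. Dosing was by oral gavage at the stated schedules. Tumor volume was L × W²/2, and body weight was tracked. TGI versus vehicle at end of treatment was tested by unpaired two-tailed t-test.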

[14] = molecular target: Bromodomain and PHD finger-containing protein 3 (Homo sapiens, UniProt Q9ULD4); test: Binding affinity to human BRPF3 (E588 to G701 residues) expressed in bacterial expression system by BROMOScan assay
[15] = Plasma concentration in SCID mouse xenografted with human MDA-MB-231 cells at 50 mg/kg administered via oral gavage measured after 6 hrs; type: ADME, organism-based
Outline: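 SCID mice carrying MDA-MB-231 tumors dosed orally at 50 mg/kg. Plasma drug level determined by LC-MS/MS (positive-ion MRM, C18 column, formic acid/acetonitrile gradient). Value is the mean from two mice per time point.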

[16] = molecular target: ATPase family AAA domain-containing protein 2 (Homo sapiens, UniProt Q6PL18); test: Binding affinity to human ATAD2A (Q981 to R1108 residues) expressed in bacterial expression system by BROMOScan assay
[17] = molecular target: Histone acetyltransferase p300 (Homo sapiens, UniProt Q09472); test: Binding affinity to human EP300 (A1040 to G1161 residues) expressed in bacterial expression system by BROMOScan assay
[18] = Oral bioavailability in Balb/c mouse at 25 mg/kg by LC-MS/MS analysis; type: ADME, organism-based; details: in vivo
Outline: (§1)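 Balb/c mice dosed iv at 5.0 mg/kg or po at 25 mg/kg, compound in vehicle of 20% (v/v) PCP and 70% (v/v) PBS. Serial blood samples taken at 0, 5, 15, 30 min and 1, 2, 4, 6, 8, 24 h. Plasma obtained by centrifugation and stored at −80 °C. Analysis by LC-MS/MS, positive-ion MRM. Parameters from noncompartmental analysis.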

Homo sapiens [19] = species on record: Homo sapiens; test: Selectivity index, ratio of Kd for human CECR2 (P423 to D543 residues) to Kd for human BRD4 bromodomain 2 (K333 to E460 residues)
[20] = molecular target: ATPase family AAA domain-containing protein 2B (Homo sapiens, UniProt Q9ULI0); test: Binding affinity to human ATAD2B (Q955 to R1082 residues) expressed in bacterial expression system by BROMOScan assay
Homo sapiens [21] = species on record: Homo sapiens; test: Selectivity index, ratio of Kd for human CECR2 (P423 to D543 residues) to Kd for human BRD3 bromodomain 1 (P24 to E144 residues)
[22] = Half life in Balb/c mouse at 25 mg/kg, po by LC-MS/MS analysis; type: ADME, organism-based; details: in vivo; outline: as §1

ATPase family AAA domain-containing protein 2B, sequence (Q9ULI0 whole entry, the tested form may be a part): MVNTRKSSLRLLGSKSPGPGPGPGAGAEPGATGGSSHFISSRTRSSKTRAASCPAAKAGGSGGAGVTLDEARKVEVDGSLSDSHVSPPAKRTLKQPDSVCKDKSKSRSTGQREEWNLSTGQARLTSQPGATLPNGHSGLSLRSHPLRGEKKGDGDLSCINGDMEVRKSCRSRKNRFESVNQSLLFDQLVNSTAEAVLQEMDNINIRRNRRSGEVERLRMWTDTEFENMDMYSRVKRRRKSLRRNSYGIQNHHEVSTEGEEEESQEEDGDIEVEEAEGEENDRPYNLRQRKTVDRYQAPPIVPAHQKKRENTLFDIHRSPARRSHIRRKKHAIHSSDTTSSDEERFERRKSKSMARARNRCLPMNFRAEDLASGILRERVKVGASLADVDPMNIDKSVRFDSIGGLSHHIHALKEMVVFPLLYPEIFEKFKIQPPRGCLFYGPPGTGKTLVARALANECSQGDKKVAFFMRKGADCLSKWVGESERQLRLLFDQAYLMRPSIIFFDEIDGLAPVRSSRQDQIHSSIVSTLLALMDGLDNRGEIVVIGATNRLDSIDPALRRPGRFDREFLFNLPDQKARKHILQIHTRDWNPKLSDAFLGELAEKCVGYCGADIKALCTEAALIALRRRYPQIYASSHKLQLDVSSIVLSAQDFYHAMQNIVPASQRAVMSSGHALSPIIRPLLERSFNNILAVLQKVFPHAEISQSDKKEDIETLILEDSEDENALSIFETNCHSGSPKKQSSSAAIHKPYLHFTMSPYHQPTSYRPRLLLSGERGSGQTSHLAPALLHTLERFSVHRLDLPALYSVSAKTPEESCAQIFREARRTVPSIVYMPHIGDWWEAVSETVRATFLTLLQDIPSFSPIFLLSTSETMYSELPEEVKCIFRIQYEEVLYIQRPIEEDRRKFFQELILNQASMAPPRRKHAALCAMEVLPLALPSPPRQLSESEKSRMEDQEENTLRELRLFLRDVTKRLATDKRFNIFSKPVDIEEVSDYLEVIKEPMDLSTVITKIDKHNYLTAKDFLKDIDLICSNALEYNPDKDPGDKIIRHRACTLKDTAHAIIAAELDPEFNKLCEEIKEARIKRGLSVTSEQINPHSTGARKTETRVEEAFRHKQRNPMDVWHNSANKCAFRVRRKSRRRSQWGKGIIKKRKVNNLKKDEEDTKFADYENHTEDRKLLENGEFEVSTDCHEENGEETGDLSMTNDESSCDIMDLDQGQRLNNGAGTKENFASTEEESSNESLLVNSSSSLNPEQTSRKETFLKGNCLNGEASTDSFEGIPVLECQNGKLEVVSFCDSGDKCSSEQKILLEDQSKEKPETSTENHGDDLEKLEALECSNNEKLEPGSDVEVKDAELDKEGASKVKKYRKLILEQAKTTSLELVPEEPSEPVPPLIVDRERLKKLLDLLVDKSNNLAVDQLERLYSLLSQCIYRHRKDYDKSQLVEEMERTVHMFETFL
Bromodomain-containing protein 9, sequence (Q9H8M2 whole entry, the tested form may be a part): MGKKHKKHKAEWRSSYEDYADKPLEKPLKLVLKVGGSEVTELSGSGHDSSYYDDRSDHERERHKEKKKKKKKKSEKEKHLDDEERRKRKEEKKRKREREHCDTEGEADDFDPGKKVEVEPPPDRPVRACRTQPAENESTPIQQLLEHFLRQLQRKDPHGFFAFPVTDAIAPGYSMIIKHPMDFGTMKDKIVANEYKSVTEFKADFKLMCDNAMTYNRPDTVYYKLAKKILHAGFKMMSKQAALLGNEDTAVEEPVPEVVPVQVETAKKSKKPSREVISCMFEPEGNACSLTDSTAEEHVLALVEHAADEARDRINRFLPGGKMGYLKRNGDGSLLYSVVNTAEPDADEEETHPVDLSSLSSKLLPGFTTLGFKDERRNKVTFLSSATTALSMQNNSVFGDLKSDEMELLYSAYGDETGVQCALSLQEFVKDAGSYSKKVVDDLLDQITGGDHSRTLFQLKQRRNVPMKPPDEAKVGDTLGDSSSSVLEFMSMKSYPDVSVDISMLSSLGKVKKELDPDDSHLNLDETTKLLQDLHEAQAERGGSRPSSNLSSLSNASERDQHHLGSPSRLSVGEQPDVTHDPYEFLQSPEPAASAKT
Bromodomain adjacent to zinc finger domain protein 2A, sequence (Q9UIF9 whole entry, the tested form may be a part): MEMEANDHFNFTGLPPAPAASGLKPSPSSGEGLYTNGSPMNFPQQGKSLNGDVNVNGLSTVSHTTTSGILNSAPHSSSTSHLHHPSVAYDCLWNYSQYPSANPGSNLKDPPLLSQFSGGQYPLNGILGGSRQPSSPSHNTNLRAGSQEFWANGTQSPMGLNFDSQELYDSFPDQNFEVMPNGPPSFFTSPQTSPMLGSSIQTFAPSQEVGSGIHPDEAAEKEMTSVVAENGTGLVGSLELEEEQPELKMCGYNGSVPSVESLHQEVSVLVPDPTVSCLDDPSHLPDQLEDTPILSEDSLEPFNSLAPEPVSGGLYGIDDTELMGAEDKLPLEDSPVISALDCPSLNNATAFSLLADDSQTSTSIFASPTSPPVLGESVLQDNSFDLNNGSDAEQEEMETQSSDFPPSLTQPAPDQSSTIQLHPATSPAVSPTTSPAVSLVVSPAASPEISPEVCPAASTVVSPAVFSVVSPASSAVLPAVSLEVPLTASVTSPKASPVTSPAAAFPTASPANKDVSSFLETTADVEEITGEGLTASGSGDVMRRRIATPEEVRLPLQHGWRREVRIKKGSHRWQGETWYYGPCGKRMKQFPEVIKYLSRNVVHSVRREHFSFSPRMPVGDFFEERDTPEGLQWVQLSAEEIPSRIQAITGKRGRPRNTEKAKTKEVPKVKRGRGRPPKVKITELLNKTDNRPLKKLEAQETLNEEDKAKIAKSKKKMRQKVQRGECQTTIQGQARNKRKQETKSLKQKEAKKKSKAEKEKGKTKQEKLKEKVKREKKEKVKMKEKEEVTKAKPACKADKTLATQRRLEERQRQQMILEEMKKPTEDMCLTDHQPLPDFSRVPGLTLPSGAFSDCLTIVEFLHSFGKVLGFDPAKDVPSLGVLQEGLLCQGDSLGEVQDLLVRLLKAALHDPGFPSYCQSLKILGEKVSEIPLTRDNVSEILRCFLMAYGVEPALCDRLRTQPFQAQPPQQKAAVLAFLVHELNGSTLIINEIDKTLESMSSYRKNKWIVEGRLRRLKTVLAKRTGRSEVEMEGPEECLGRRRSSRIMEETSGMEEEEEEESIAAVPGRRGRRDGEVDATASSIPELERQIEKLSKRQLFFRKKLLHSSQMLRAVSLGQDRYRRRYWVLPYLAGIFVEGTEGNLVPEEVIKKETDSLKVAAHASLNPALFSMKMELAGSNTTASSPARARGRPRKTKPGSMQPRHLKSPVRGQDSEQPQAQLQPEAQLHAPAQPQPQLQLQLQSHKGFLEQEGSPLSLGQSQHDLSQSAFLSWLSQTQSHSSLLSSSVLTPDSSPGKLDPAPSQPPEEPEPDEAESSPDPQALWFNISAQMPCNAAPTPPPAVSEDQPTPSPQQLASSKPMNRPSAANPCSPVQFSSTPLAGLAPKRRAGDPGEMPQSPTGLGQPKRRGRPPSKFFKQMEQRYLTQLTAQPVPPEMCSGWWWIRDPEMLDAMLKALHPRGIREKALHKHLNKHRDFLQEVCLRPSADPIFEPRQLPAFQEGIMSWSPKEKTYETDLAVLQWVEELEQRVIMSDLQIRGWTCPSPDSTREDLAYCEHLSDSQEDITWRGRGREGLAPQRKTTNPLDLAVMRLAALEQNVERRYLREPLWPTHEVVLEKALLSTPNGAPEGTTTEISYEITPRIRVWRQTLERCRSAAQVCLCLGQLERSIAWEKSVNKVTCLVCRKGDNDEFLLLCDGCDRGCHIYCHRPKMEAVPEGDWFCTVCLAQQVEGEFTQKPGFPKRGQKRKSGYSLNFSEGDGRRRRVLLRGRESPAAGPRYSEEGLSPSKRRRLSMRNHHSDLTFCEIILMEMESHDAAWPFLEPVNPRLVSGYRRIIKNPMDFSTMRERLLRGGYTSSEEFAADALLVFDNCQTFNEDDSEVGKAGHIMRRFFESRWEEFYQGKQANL
Bromodomain-containing protein 3, sequence (Q15059 whole entry, the tested form may be a part): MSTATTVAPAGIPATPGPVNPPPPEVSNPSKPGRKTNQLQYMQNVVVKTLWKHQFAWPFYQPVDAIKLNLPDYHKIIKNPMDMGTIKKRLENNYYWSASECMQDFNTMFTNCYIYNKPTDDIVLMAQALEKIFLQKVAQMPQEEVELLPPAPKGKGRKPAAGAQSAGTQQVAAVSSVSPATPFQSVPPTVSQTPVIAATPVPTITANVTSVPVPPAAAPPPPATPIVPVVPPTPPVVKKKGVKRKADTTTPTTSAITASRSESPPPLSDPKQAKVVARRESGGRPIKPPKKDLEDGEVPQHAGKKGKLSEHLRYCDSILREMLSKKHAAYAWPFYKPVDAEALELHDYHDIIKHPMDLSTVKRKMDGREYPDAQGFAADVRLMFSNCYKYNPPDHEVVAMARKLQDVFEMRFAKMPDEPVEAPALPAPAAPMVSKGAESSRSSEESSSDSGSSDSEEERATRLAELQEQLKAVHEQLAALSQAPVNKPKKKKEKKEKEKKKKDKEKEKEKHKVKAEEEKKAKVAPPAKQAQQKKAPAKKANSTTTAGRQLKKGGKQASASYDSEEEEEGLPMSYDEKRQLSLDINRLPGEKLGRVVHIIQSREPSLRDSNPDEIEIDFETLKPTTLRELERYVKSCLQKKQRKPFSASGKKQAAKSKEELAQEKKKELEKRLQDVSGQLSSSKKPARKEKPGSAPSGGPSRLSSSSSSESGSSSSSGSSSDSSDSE

Which Kd [1] does the source give for `COc1cc2c(cc1-c1c(C)noc1C)[nH]c1nc(C)nc(Nc3cc(C4CC4)nn3C)c12` here?
Its Kd is > 5 µM.

What about the inhibition in vivo at 25 mg/kg (MDA-MB-231) of the same compound?
The inhibition in vivo at 25 mg/kg was 67.6%.

And the Kd [2]?
The Kd was > 5 µM.

What about the Kd [3] of the same compound?
The Kd was > 5 µM.

What about the Kd [4] of the same compound?
The Kd was 0.0021 µM.

What about the Selectivity Index (Homo sapiens [5]) of the same compound?
The Selectivity Index was > 50.

What about the Kd [6] of the same compound?
The Kd was > 5 µM.

And the Kd [7]?
Its Kd is 0.00049 µM.

What about the Activity (Mus musculus) of the same compound?
The Activity was “Non-Toxic”.

And the Selectivity Index (Homo sapiens [8])?
Its Selectivity Index is > 50.

And the Selectivity Index (Homo sapiens [9])?
Its Selectivity Index is > 50.

And the Kd [10]?
Its Kd is > 5 µM.

And the Selectivity Index (Homo sapiens [11])?
The Selectivity Index was > 20.

What about the Kd [12] of the same compound?
The Kd was > 5 µM.

And the Kd [13]?
Its Kd is > 5 µM.

And the inhibition in vivo at 50 mg/kg (RS4-11)?
Its inhibition in vivo at 50 mg/kg is 72.3%.

What about the Kd [14] of the same compound?
Its Kd is > 5 µM.

And the concentration at 6 h [15]?
The concentration at 6 h was 7.37 µg/mL.

And the Kd [16]?
Its Kd is > 5 µM.

What about the Kd [17] of the same compound?
Its Kd is 0.11 µM.

What about the bioavailability [18] of the same compound?
The bioavailability was 71.3%.

And the Selectivity Index (Homo sapiens [19])?
Its Selectivity Index is > 50.

What about the Kd [20] of the same compound?
The Kd was > 5 µM.

What about the Selectivity Index (Homo sapiens [21]) of the same compound?
Its Selectivity Index is > 50.

And the half-life [22]?
Its half-life is 1 h.
